Test results from ChEMBL document CHEMBL3792310, “Amine-free melanin-concentrating hormone receptor 1 antagonists: Novel non-basic 1-(2H-indazole-5-yl)pyridin-2(1H)-one derivatives and mitigation of mutagenicity in Ames test” (Bioorg Med Chem, 2016).

How the values were obtained:
Salmonella typhimurium [1] = assay: Mutagenicity in Salmonella typhimurium TA1537 assessed as increase in number of revertant colony up to 5000 ug/plate by Ames test in absence of S9 fraction; format: toxicity, organism-based; conditions: salmonella enterica subsp. enterica serovar typhimurium
Summary of the method: (§1)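 Ames test in Salmonella typhimurium TA1537, with and without S9 metabolic activation. A positive call is a more than two-fold increase in revertant colonies over vehicle control.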

[2] = target: Melanin-concentrating hormone receptor 1 (Homo sapiens, UniProt Q99705); assay: Displacement of [125I]-MCH(4 to 19) from human MCHR1 expressed in CHO cell membranes after 1 hr liquid scintillation counting
[3] = target: Melanin-concentrating hormone receptor 1 (Rattus norvegicus, UniProt P97639); assay: Displacement of [125I]-MCH(4 to 19) from rat MCHR1 expressed in CHO cell membranes after 1 hr by liquid scintillation counting
Salmonella typhimurium [4] = assay: Mutagenicity in Salmonella typhimurium TA1537 at 250 ug by Ames test in presence of S9 fraction; format: toxicity, organism-based, Salmonella enterica subsp. enterica serovar Typhimurium; summary of the method: as §1
Salmonella typhimurium [5] = assay: Mutagenicity in Salmonella typhimurium TA1537 assessed as increase in number of revertant colony at 250 ug/plate by Ames test in absence of S9 fraction; format: toxicity, organism-based; conditions: salmonella enterica subsp. enterica serovar typhimurium; summary of the method: as §1
Salmonella typhimurium [6] = assay: Mutagenicity in Salmonella typhimurium TA1537 assessed as increase in number of revertant colony at 313 ug/plate by Ames test in absence of S9 fraction; format: toxicity, organism-based; conditions: salmonella enterica subsp. enterica serovar typhimurium

Sequence of Melanin-concentrating hormone receptor 1 (Homo sapiens, UniProt Q99705) (Q99705 whole entry): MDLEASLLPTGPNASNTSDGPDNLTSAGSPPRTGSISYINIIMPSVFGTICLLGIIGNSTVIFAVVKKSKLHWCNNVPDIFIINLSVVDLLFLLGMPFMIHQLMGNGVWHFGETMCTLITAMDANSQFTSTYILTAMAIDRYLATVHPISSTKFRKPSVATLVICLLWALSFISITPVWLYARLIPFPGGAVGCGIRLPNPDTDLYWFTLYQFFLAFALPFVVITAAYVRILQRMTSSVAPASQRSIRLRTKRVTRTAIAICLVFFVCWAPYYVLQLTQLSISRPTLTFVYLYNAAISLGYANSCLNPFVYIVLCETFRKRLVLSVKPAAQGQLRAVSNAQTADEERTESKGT
Sequence of Melanin-concentrating hormone receptor 1 (Rattus norvegicus, UniProt P97639) (P97639 whole entry): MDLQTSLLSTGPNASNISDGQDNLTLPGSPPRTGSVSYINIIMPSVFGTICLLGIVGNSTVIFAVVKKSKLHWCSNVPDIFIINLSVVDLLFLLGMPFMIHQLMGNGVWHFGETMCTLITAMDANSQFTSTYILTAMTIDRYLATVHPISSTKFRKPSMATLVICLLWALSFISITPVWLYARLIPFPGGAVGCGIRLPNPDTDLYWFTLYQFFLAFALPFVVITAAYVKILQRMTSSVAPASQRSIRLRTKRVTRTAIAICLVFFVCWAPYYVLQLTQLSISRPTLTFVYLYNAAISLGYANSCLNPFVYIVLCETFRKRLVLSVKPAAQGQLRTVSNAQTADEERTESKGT

Compound | IC50 [2] | IC50 [3] | Activity (Salmonella typhimurium [1]) | Activity (Salmonella typhimurium [4]) | fold change (FC) (Salmonella typhimurium [5]) | fold change (FC) (Salmonella typhimurium [6])
Cc1c2cc(-n3ccc(OCc4ccc(F)cc4)cc3=O)ccc2nn1C | 110 nM | 76 nM | Non-toxic |  |  | 
CCCn1nc2ccc(-n3ccc(OCc4ccc(Cl)cc4)cc3=O)cc2c1C | 210 nM | 130 nM |  |  |  | 
Cn1c(C2CC2)cc2ccc(-n3ccc(OCc4ccc(Cl)cc4)cc3=O)cc21 | 150 nM |  |  |  |  | 

Now those with a lower IC50 [2], led by results:

IC50 [2] | IC50 [3] | Compound | Activity (Salmonella typhimurium [1]) | Activity (Salmonella typhimurium [4]) | fold change (FC) (Salmonella typhimurium [5]) | fold change (FC) (Salmonella typhimurium [6])
99 nM |  | Cc1nn(C)c2ccc(-n3ccc(OCc4ccc(Cl)cc4)cc3=O)cc12 |  |  |  | 
43 nM | 35 nM | Cc1c2cc(-n3ccc(OCc4ccc(F)cc4)cc3=O)ccc2nn1C1CC1 | Non-toxic |  |  | 
35 nM | 36 nM | Cc1c2cc(-n3ccc(OCc4ccc(Cl)cc4)cc3=O)ccc2nn1C |  | Non-toxic | 2 | 
90 nM | 70 nM | Cc1c2cc(-n3ccc(OCc4csc(C(F)(F)F)c4)cc3=O)ccc2nn1C |  |  |  | 2
